Data from PMC2718129 (Molecular cancer therapeutics, 2009).
Several values for one entry are separate records, joined by “and”; a condition that tells them apart may be missing. Equal entries are not always repeated. Where two headings read alike, the source gives them in different places.

Legend:
[1] = test system: U87MG human glioblastoma xenografts; assay: U87MG glioblastoma xenograft efficacy study; type: in vivo, athymic mice; conditions: for T/C (final tumor weights) / tumor growth inhibition: U87MG xenografts; for tolerability of doses: i.p. dosing for 14 days
[2] = target: p110γ (Homo sapiens, UniProt P48736); assay: Phosphatidylinositide 3-kinase scintillation proximity assay, p110γ; type: biochemical; conditions: read-out: IC50 against p110γ; 1 μmol/L ATP
[3] = Pharmacokinetics of PI-540 and PI-620 in BALB/c mice; type: in vivo; conditions: for volume of distribution: female BALB/c mice, 10 mg/kg i.v.; for plasma clearance / oral bioavailability / terminal half-life in plasma / terminal half-life in tissues / spleen to plasma ratio: mice; for plasma clearance / terminal half-life in plasma / terminal half-life in tissues / spleen to plasma ratio: 10 mg/kg; for oral bioavailability: 10 mg/kg i.v. and p.o.; for terminal half-life in plasma / terminal half-life in tissues: after i.v. administration; for spleen to plasma ratio: following i.v. dosing
[4] = test system: panel of human cancer cell lines and human umbilical vein endothelial cells; assay: Antiproliferative GI50 assay, cell line panel; type: cell-based; conditions: 96 hours continuous exposure
In short: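 Tumor lines were grown in DMEM with 2 mmol/L glutamine, antibiotics and 10% FBS at 37°C in 5% CO2, and read by Alamar Blue or sulforhodamine B. Pooled HUVEC were used at passages 3 to 8 and read by an alkaline phosphatase assay. Exposure was continuous for 96 h. GI50 is the mean of three independent determinations.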

[5] = test system: phosphorylation of GSK3β Ser9 in U87MG cells; assay: Electrochemiluminescent immunoassay; type: cell-based, human
In short: (§1)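 U87MG cells were seeded at 8 × 10^4 cells/mL and treated 48 h later for 2 or 8 h with 5 to 500 nmol/L inhibitor. Cells were lysed and freeze-thawed once at -80°C, and lysate went directly onto Meso Scale multiplex phospho/total plates with overnight sample incubation before secondary antibody. One well from each of three independent plates was read. IC50 is given as mean ±SD.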

[6] = test system: phosphorylation of S6 ribosomal protein Ser235/Ser236 in U87MG cells; assay: Electrochemiluminescent immunoassay; type: cell-based, human; conditions: at 2 hours and, more potently, at 8 hours
In short: as §1

[7] = test system: phosphorylation of AKT (Thr308, Ser473) in U87MG cells; assay: Electrochemiluminescent immunoassay; type: cell-based, human; conditions: 2 or 8 h
In short: as §1

[8] = test system: phosphorylation of p70S6K Thr421/Ser424 in U87MG cells; assay: Electrochemiluminescent immunoassay; type: cell-based, human; conditions: at 2 hours and, more potently, at 8 hours
In short: as §1

[9] = test system: LoVo cells; assay: Antiproliferative GI50 assay, LoVo; type: cell-based; conditions: Homo sapiens, 96 h, read-out: antiproliferative GI50
In short: (§2)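 Cells grown in DMEM with 2 mmol/L glutamine, penicillin/streptomycin and 10% FBS at 37°C in 5% CO2, and mycoplasma-negative by PCR. Continuous 96 h exposure to test compound. Proliferation was read by Alamar Blue or sulforhodamine B, and GI50 was taken as the concentration giving 50% inhibition of proliferation.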

[10] = test system: SNUC2B cells; assay: Antiproliferative GI50 assay, SNUC2B; type: cell-based; conditions: Homo sapiens, SNU-C2B, 96 h, read-out: antiproliferative GI50
In short: as §2

[11] = test system: U87MG human glioblastoma xenografts; conditions: PTEN-null U87MG glioblastoma xenografts; cited from earlier work
[12] = test system: forkhead transcription factor translocation; conditions: read-out: 50% inhibition of forkhead transcription factor translocation; previously reported; cited from earlier work
[13] = test system: AKT phosphorylation (Ser473, Thr308) in U87MG tumor xenografts; conditions: for a short time; cited from earlier work
[14] = test system: AKT phosphorylation (Ser473, Thr308) in U87MG tumor xenografts; assay: Pharmacodynamic AKT phosphorylation in U87MG xenografts; type: in vivo, athymic mice
[15] = test system: poly(ADP-ribose) polymerase cleavage in U87MG xenografts; assay: PARP cleavage in U87MG xenografts; type: in vivo, athymic mice; conditions: 4 hours after oral dosing with 25 to 150 mg/kg
[16] = mice, 10 mg/kg; cited from earlier work
[17] = test system: IGROV-1 human ovarian cancer xenografts; assay: IGROV-1 ovarian cancer xenograft efficacy study; type: in vivo, athymic mice; conditions: IGROV-1 xenografts
[18] = test system: HCT116 cells; assay: Antiproliferative GI50 assay, HCT116; type: cell-based; conditions: Homo sapiens, HCT-116, 96 h, read-out: antiproliferative GI50
In short: as §2

[19] = test system: phosphorylation of GSK3β in U87MG tumor xenografts; assay: Pharmacodynamic GSK3β phosphorylation in U87MG xenografts; type: in vivo, athymic mice; conditions: 50 mg/kg b.i.d or 100 mg/kg u.i.d i.p. for 4 days
[20] = 25 mg/kg b.i.d i.p. for 14 days, 25 mg/kg
[21] = 50 mg/kg u.i.d i.p. for 14 days
[22] = 25 mg/kg daily p.o. for 19 days
[23] = 25 mg/kg oral daily for 13 days
[24] = 50 mg/kg b.i.d or 100 mg/kg u.i.d i.p. for 4 days, at 1 hour
[25] = 50 mg/kg b.i.d. i.p. for 14 days, 50 mg/kg

p110γ, sequence (P48736 whole entry, species assumed): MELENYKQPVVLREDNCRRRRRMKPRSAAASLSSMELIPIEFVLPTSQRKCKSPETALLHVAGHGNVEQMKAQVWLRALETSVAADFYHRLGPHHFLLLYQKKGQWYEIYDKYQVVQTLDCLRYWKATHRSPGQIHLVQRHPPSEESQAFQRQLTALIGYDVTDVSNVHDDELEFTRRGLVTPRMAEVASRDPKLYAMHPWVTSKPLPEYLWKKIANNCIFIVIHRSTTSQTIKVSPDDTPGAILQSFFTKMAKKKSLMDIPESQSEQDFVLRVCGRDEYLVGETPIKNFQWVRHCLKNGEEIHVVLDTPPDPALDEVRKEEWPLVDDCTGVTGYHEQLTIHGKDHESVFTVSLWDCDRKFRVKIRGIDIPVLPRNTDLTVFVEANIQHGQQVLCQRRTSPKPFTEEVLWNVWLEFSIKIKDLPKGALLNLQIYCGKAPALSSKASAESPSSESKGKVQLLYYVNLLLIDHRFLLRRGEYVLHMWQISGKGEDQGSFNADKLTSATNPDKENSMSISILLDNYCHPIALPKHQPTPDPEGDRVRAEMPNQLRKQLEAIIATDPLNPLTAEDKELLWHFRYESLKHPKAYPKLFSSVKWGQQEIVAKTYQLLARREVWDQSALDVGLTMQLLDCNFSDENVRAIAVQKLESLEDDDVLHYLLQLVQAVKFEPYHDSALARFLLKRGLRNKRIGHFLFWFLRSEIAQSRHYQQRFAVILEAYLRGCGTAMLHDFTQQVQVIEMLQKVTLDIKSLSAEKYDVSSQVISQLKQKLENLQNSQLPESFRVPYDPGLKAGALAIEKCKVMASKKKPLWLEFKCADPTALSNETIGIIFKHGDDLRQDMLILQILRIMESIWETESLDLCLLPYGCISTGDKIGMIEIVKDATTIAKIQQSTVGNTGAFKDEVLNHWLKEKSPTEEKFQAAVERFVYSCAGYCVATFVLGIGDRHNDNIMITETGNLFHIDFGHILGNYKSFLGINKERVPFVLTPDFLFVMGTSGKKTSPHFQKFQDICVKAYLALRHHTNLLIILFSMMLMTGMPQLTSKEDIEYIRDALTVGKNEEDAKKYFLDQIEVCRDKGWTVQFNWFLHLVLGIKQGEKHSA

In the case of OCCN1CCN(Cc2cc3nc(-c4cccc(O)c4)nc(N4CCOCC4)c3s2)CC1 [PI-620], the “T/C (final tumor weights)” value [1, 20] is reported as 27% and 26.7%, the tumor growth inhibition [1, 20] is reported as 73% and 73.3% and the “T/C (final tumor weights)” value [1, 21] is reported as 44.8%. The tumor growth inhibition [1, 21] was 55.2%, the tolerability of doses ([1]; athymic mice) was “very well tolerated” and the IC50 [2] was over 300 nM. For the same compound, the volume of distribution [3] was 206 mL, the plasma clearance [3] was “high” and the oral bioavailability [3] was under 10%. The “terminal half-life in plasma” value [3] was 0.9 h, the “terminal half-life in tissues” value [3] was 4.3 h and the “spleen to plasma ratio” value [3] was 13.9. The “growth inhibition potency in each cell line of the panel” value [4] was “submicromolar”.
In the case of CO[C@H]1C[C@@H]2CC[C@@H](C)[C@@](O)(O2)C(=O)C(=O)N2CCCC[C@H]2C(=O)O[C@H]([C@H](C)C[C@@H]2CC[C@@H](O)[C@H](OC)C2)CC(=O)[C@H](C)/C=C(\C)[C@@H](O)[C@@H](OC)C(=O)[C@H](C)C[C@H](C)/C=C/C=C/C=C/1C [Rapamycin], the “effect on phosphorylation of GSK3β” value ([5]; 2 or 8 h) is reported as “did not affect”, the “effect on phosphorylation of S6 ribosomal protein” value [6] is reported as “inhibited” and the “effect on phosphorylation of AKT” value [7] is reported as “did not affect”. For the same compound, the “effect on phosphorylation of p70S6K” value [8] was “inhibited”.
In the case of Oc1cccc(-c2nc(N3CCOCC3)c3oc4ncccc4c3n2)c1 [PI-103], the GI50 [9] is given as 22 nM, the GI50 [10] is given as 827 nM and the “growth inhibition in xenografts” value [11] is given as over 50%. For the same compound, the IC50 [12] was 30 nM and the “inhibition of phosphorylation of AKT Ser473 in tumor” value [13] was at most 50%.
In the case of CS(=O)(=O)N1CCN(Cc2cc3nc(-c4cccc5[nH]ncc45)nc(N4CCOCC4)c3s2)CC1 [GDC-0941, 2-(1H-Indazol-4)-6-(4-methanesulfonyl-piperazin-1-ylmethyl)-4-morpholin-4-yl-thieno[3,2-d]pyrimidine], the GI50 [9] is reported as 180 nM, the “levels of activated AKT Ser473 in tumor” value ([14]; 150 mg/kg daily p.o. for 19 days, 4 hours after the last dose) is reported as “undetectable” and the “duration of maintained inhibition of AKT Ser473 phosphorylation in tumor” value ([14]; oral dosing) is reported as over 8 h. For the same compound, the “poly(ADP-ribose) polymerase cleavage in tumor samples” value [15] was “clear increase”, the “T/C (final tumor weights)” value [1, 22] was 23.4% and the tumor growth inhibition [1, 22] was 76.6%. For the same compound, the “T/C (final tumor weights)” value ([1]; 150 mg/kg daily p.o. for 19 days) was 2.3%, the tumor growth inhibition ([1]; 150 mg/kg daily p.o. for 19 days, 150 mg/kg) was 98% and 97.7% and the tolerability of therapy ([1]; athymic mice, 25 to 150 mg/kg daily p.o. for 19 days, all groups gained weight at similar rates to controls) was “well tolerated”. The GI50 [10] was 1630 nM, the oral bioavailability [16] was 78% and the T/C [17, 23] was 50.5%. For the same compound, the tumor growth inhibition [17, 23] was 49.5%, the T/C ([17]; 150 mg/kg oral daily for 13 days) was 19.7% and the tumor growth inhibition ([17]; 150 mg/kg oral daily for 13 days, 150 mg/kg) was 80% and 80.3%. For the same compound, the GI50 [18] was 905 nM.
In the case of CN1CCN(Cc2cc3nc(-c4cccc(O)c4)nc(N4CCOCC4)c3s2)CC1 [PI-540], the “fold less potent in inhibiting phosphorylation of GSK3β Ser9 compared with phosphorylation of AKT” value [5] is reported as 10 fold, the “inhibition of phosphorylation on AKT Ser473 in tumor” value [14, 24] is reported as over 50% and the “inhibition of phosphorylation on AKT Thr308 in tumor” value [14, 24] is reported as over 50%. The “T/C (final tumor weights)” value [1, 25] was 34% and 33.9%, the tumor growth inhibition [1, 25] was 66% and 66.1% and the tolerability of doses ([1]; athymic mice) was “very well tolerated”. For the same compound, the “inhibition of phosphorylation of GSK3β in tumor” value [19] was “no detectable inhibition”, the IC50 [2] was over 300 nM and the volume of distribution [3] was 300 mL. The plasma clearance [3] was “high”, the oral bioavailability [3] was under 10% and the “terminal half-life in plasma” value [3] was 0.24 h. The “terminal half-life in tissues” value [3] was 7.6 h, the “spleen to plasma ratio” value [3] was 31 and the “growth inhibition potency in each cell line of the panel” value [4] was “submicromolar”.
